Converted amounts (≈) assume the structure as drawn.
Assays:
Hepatitis B virus [1] = test: Antiviral activity against HBV infected in HepDE19 cells assessed as inhibition of HBV DNA; assay type: functional, organism-based
Method in brief: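 HepDE19 cells (HepG2-derived, HBV genotype D ayw, Tet-off CMV) seeded at 50,000 cells/well with tetracycline 1 μg/mL overnight. Next day switched to tet-free medium for 4 h, then given compound from 10 μM in a ½-log 8-point series, in duplicate, 0.5% DMSO final. After 7 days at 37 °C, intracellular rcDNA was read by bDNA. EC50 from a 4-parameter fit vs DMSO wells; mean of ≥2 experiments.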

Hepatitis B virus [2] = test: Antiviral activity against HBV infected in NOD.CB17-Prkdc-scid/J hydrodynamic injection mouse model expressing HBV genotype D assessed as log reduction in HBV DNA at 30 mg/kg,po QD for 7 days by qPCR method relative to control; assay type: functional; conditions: time 7 day
Method in brief: (§1)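 Six-week-old female NOD.CB17-Prkdcscid/J mice received an HBV plasmid by hydrodynamic tail-vein injection (1.6 mL within 5 s). Seven days after injection (day 0), oral gavage dosing began at 3, 10 or 30 mg/kg once or twice daily; controls received vehicle by gavage. Serum was taken on day 0 (predose) and day 7, and HBV DNA was measured in total extracted nucleic acid by qPCR.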

[3] = AUC (0-infinity) in CD-1 mouse at 10 mg/kg, po; assay type: ADME, organism-based; set-up: time infinity, dose 10 mg/kg, route po; conditions: in vivo
Method in brief: (§2)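 Female CD-1 mice were dosed 2.0 mg/kg IV or 10 mg/kg PO in 40% PEG400/5% EtOH/55% water. Serial blood was taken at 5 min (IV), 15 min (PO), 30 min, and 2, 4, 8, 12 and 24 h into K2EDTA, and plasma was prepared. Plasma levels were measured by LC-MS/MS against spiked plasma standards of 0.5–8000 ng/mL. Parameters came from non-compartmental analysis.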

[4] = Aqueous solubility of compound at pH 7.4; assay type: physicochemical; conditions: buffer
Method in brief: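 A 10 mM DMSO stock was diluted into PBS pH 7.4 to 200 μM compound, 2% DMSO final, and shaken 18–24 h at 22 °C. Samples were filtered by centrifugation and the filtrate quantified by UPLC-UV/MS against a standard curve of 4–200 μM in DMSO.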

in vitro [5] = conditions: human, liver microsomes
Hepatitis B virus [6] = test: Antiviral activity against HBV infected in NOD.CB17-Prkdc-scid/J hydrodynamic injection mouse model expressing HBV genotype D assessed as log reduction in HBV DNA at 10 mg/kg,po QD for 7 days by qPCR method relative to control; assay type: functional; conditions: time 7 day; method in brief: as §1
[7] = Cmax in CD-1 mouse at 10 mg/kg, po; assay type: ADME, organism-based; set-up: dose 10 mg/kg, route po; conditions: in vivo; method in brief: as §2
[8] = Half life in CD-1 mouse at 10 mg/kg, po or 2 mg/kg, iv; assay type: ADME, organism-based; conditions: in vivo; method in brief: as §2
Hepatitis B virus [9] = test: Antiviral activity against HBV infected in NOD.CB17-Prkdc-scid/J hydrodynamic injection mouse model expressing HBV genotype D assessed as log reduction in HBV DNA at 3 mg/kg,po QD for 7 days by qPCR method relative to control; assay type: functional; conditions: time 7 day; method in brief: as §1
in vitro [10] = conditions: CD-1, mouse, liver microsomes
Hepatitis B virus [11] = test: Antiviral activity against HBV infected in NOD.CB17-Prkdc-scid/J hydrodynamic injection mouse model expressing HBV genotype D assessed as log reduction in HBV DNA at 3 mg/kg,po BID for 7 days by qPCR method relative to control; assay type: functional; conditions: time 7 day; method in brief: as §1
[12] = Metabolic stability in CD-1 mouse liver microsomes assessed as parent compound remaining at 0.3 uM and measured after 1 hrs; assay type: ADME, Microsome; conditions: read-out: Stability
[13] = Metabolic stability in CD-1 mouse liver microsomes assessed as half life at 0.3 uM and measured upto 1 hrs; assay type: ADME, Microsome
Method in brief: (§3)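 Compound at 0.3 μM final was incubated with human or mouse liver microsomes at 0.5 mg/mL in 100 mM potassium phosphate pH 7.4 with 1 mM NADPH at 37 °C. T1/2 = ln(2)/k. CLint = (0.693/t1/2)/0.5 mg/mL microsomal protein.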

Hepatitis B virus [14] = test: Antiviral activity against HBV infected in NOD.CB17-Prkdc-scid/J hydrodynamic injection mouse model expressing HBV genotype D assessed as log reduction in HBV DNA at 30 mg/kg,po BID for 7 days by qPCR method relative to control; assay type: functional; conditions: time 7 day; method in brief: as §1
[15] = Cytotoxicity against human HepDE19 cells assessed as reduction in cell viability upto 25 uM; assay type: toxicity, cell-based; conditions: hepde19, 25 µM
Method in brief: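 Run on HepDE19 replicate plates seeded at 5,000 cells/well after tetracycline removal. Cells were exposed to compound for 4 days at 37 °C, 5% CO2. Viability was read as intracellular ATP by CellTiter-Glo luminescence, expressed as % of DMSO controls. CC50 came from a 4-parameter curve fit, as the mean of ≥2 experiments.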

Hepatitis B virus [16] = test: Antiviral activity against HBV infected in NOD.CB17-Prkdc-scid/J hydrodynamic injection mouse model expressing HBV genotype D assessed as log reduction in HBV DNA at 10 mg/kg,po BID for 7 days by qPCR method relative to control; assay type: functional; conditions: time 7 day; method in brief: as §1
[17] = Metabolic stability in human liver microsomes assessed as half life at 0.3 uM and measured upto 1 hrs; assay type: ADME, Microsome; method in brief: as §3
[18] = Metabolic stability in human liver microsomes assessed as parent compound remaining at 0.3 uM and measured after 1 hrs; assay type: ADME, Microsome; conditions: read-out: Stability
Hepatitis B virus [19] = test: Antiviral activity against HBV infected in NOD.CB17-Prkdc-scid/J hydrodynamic injection mouse model expressing HBV genotype D assessed as log reduction in HBV DNA at 100 mg/kg,po QD for 7 days by qPCR method relative to control; assay type: functional; conditions: time 7 day

EC50 (Hepatitis B virus [1])	AUC [3]	solubility [4]	microsomal CLint at 1 h, 0.3 µM (in vitro [5])	Cmax [7]	half-life [8]	microsomal CLint at 1 h, 0.3 µM (in vitro [10])	Structure (SMILES)	also measured
57 nM	60600 ng·h/mL	10 µM (≈ 4.33 µg/mL)	7.9 µL/min/mg	4530 ng/mL	5.8 h	21.6 µL/min/mg	Cn1cc2c(c1C(=O)Nc1ccc(F)c(Cl)c1)CC[C@@H]2NC(=O)OCc1c[nH]nn1	log(activity) (Hepatitis B virus [2]): 2; log(activity) (Hepatitis B virus [6]): 1.5; log(activity) (Hepatitis B virus [9]): 0.8
11 nM		< 4 µM	8.6 µL/min/mg			29.7 µL/min/mg	Cn1c(Cl)c2c(c1C(=O)Nc1ccc(F)c(Cl)c1)CC[C@@H]2NC(=O)OCc1nc[nH]n1	
14 nM	30600 ng·h/mL	< 4 µM	11.2 µL/min/mg	2510 ng/mL	3.5 h	20.2 µL/min/mg	Cn1c(Cl)c2c(c1C(=O)Nc1ccc(F)c(Cl)c1)CC[C@@H]2NC(=O)OCc1c[nH]nn1	
52 nM	46700 ng·h/mL	24 µM (≈ 10.7 µg/mL)	5.4 µL/min/mg	4270 ng/mL	2.6 h	12.2 µL/min/mg	Cn1cnc(COC(=O)N[C@H]2CCc3c2cn(C)c3C(=O)Nc2ccc(F)c(Cl)c2)n1	log(activity) (Hepatitis B virus [2]): 1.8; log(activity) (Hepatitis B virus [11]): 0.8; remaining at 1 h, 0.3 µM [12]: 81%; half-life at 0.3 µM [13]: 1.9 h; log(activity) (Hepatitis B virus [14]): 2.5; Activity [15]: Non-Toxic; log(activity) (Hepatitis B virus [16]): 1.9; half-life at 0.3 µM [17]: 4.27 h; remaining at 1 h, 0.3 µM [18]: 87%
50 nM	40700 ng·h/mL	23 µM (≈ 9.96 µg/mL)	4.1 µL/min/mg	3860 ng/mL	4.8 h	12.3 µL/min/mg	Cn1cc2c(c1C(=O)Nc1ccc(F)c(Cl)c1)CC[C@@H]2NC(=O)OCc1nc[nH]n1	log(activity) (Hepatitis B virus [6]): 0.6
3500 nM							Cn1cnc(COC(=O)N[C@@H]2CCc3c2cn(C)c3C(=O)Nc2ccc(F)c(Cl)c2)n1	Activity [15]: Non-Toxic
52 nM		< 4 µM	24.4 µL/min/mg			38.4 µL/min/mg	Cn1cc(COC(=O)N[C@H]2CCc3c2cn(C)c3C(=O)Nc2ccc(F)c(Cl)c2)nn1	

Second part, the compound before the results:

Structure (SMILES)	EC50 (Hepatitis B virus [1])	AUC [3]	solubility [4]	microsomal CLint at 1 h, 0.3 µM (in vitro [5])	Cmax [7]	half-life [8]	microsomal CLint at 1 h, 0.3 µM (in vitro [10])	also measured
Cn1cnc(COC(=O)N[C@H]2CCc3c2c(Cl)n(C)c3C(=O)Nc2ccc(F)c(Cl)c2)n1	13 nM		5 µM (≈ 2.41 µg/mL)	8.8 µL/min/mg			33.8 µL/min/mg	
Cn1cnc(COC(=O)N[C@H]2CCc3c2c(Br)n(C)c3C(=O)Nc2ccc(F)c(Cl)c2)n1	12 nM		< 4 µM	8.5 µL/min/mg			31.4 µL/min/mg	
O=C(NCc1cnc(C(F)(F)F)s1)c1ccc2c(c1)NC(=O)c1ccccc1S2(=O)=O [VEBICORVIR]	250 nM							
Cc1c2c(c(C(=O)Nc3ccc(F)c(Cl)c3)n1C)CC[C@@H]2NC(=O)OCc1ncn(C)n1	114 nM		5 µM (≈ 2.3 µg/mL)	12.7 µL/min/mg			52.8 µL/min/mg	
O=C(Nc1cc(F)c(F)c(F)c1)c1ccc(F)c(S(=O)(=O)N2CCC(O)CC2)c1	650 nM							
CCOC(=O)C1=C(CN2CCOCC2)NC(c2nccs2)=NC1c1ccc(F)cc1Br (stereo unspecified)	110 nM							
C[C@H](NS(=O)(=O)c1cc(C(=O)Nc2ccc(F)c(C#N)c2)n(C)c1)C(F)(F)F [BERSACAPAVIR]	45 nM							
Cn1cnc(COC(=O)N[C@H]2CCc3c(C(=O)Nc4ccc(F)c(Cl)c4)ccc(F)c32)n1	77 nM	9870 ng·h/mL		6.2 µL/min/mg	1610 ng/mL	2.5 h	20.6 µL/min/mg	remaining at 1 h, 0.3 µM [12]: 56%; half-life at 0.3 µM [13]: 1.23 h; log(activity) (Hepatitis B virus [14]): 2.1; log(activity) (Hepatitis B virus [19]): 1; log(activity) (Hepatitis B virus [16]): 0.6; half-life at 0.3 µM [17]: 3.22 h; remaining at 1 h, 0.3 µM [18]: 83%
COC(=O)C1=C(CN2CCOC[C@H]2C(=O)O)NC(c2nccs2)=N[C@H]1c1ccc(F)cc1Br	50 nM							

— ChEMBL document CHEMBL5104109, “The identification of highly efficacious functionalised tetrahydrocyclopenta[c]pyrroles as inhibitors of HBV viral replication through modulation of HBV capsid assembly” (RSC Med Chem, 2022)
